Screens from PubChem.
NPR2 activator: GC-B (human) receptor activation; P20594; activation, % at 10 µM; 370,000 tested, 0.11% active; AID 1920062; HEK293-GC-B cells, CNP EC30, cGMP TR-FRET; 0% at EC30 CNP, 100% saturating CNP;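 active = activation at 10 µM reaching about 35% in either raw or pattern-adjusted values, limit read from the data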
Tb MetRS inh: blocks T. brucei methionyl-tRNA synthetase activity; 360,000 tested, 0.4% active; inhibition, % at 11.9 µM; purified T. brucei MetRS, ATP depletion, Kinase-Glo luminescence; AID 624268;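 active = inhibition above a per-plate cutoff of the control wells' mean inhibition plus 3 SD, cut at about 5.5% in these data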
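Material: T. brucei methionyl-tRNA synthetase, purified; reagent: substrates ATP, L-methionine and bulk Escherichia coli tRNA; dosing: 11.9 µM single point; timing: 15 min plus 2 h at 25 °C; detection: luminescence of leftover ATP; evaluation: % inhibition; control set: DMSO-only wells as low control; replicates: singlicate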
Bfl-1 A1 inh: inhibitors of the anti-apoptotic protein A1, read as caspase activation | MEF A1-2A-BIM cells, Caspase-Glo 3/7 luminescence, 3 h; percent of clofoctol response, vehicle zero | caspase activation, % (no concentration beside the values) | 330,000 tested, 0.066% active | AID 2462;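 active = over half of replicate activation scores above 10%, or exactly half above 10 with the replicate mean above 10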
MT1-MMP act inh: blocks activation of human MT1-MMP; 360,000 tested, 0.061% active; HT1080 RFP-PRO-GFP cells, GFP/RFP ratio fluorescence, overnight; percent of plate control window, DMSO zero; P50281; GFP/RFP ratio change, % at 20 µM; AID 651647;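 active = GFP/RFP ratio change of at least 30% with cell ATP level not reduced by more than half and red fluorescence within 50% of control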
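Assay system: HT1080 cells carrying an RFP-PRO-GFP reporter | Dosing: Single dose of 20 µM compound, 1% DMSO final | Incubation: Cells overnight before dosing, compound overnight, 37 °C, 5% CO2 | Evaluation: GFP/RFP fluorescence ratio | Control set: DMSO and RFP-L50D-GFP cell wells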
NPR1 activator: GC-A (human) enzyme activation; 370,000 tested, 0.14% active; activation, % at 10 µM; HEK293 GC-A cells, cGMP TR-FRET, EC30 ANP; 0% at EC30 ANP, 100% saturating ANP; P16066; in the data active = activation above about 40%
Target sequence (P16066 whole entry, looked up): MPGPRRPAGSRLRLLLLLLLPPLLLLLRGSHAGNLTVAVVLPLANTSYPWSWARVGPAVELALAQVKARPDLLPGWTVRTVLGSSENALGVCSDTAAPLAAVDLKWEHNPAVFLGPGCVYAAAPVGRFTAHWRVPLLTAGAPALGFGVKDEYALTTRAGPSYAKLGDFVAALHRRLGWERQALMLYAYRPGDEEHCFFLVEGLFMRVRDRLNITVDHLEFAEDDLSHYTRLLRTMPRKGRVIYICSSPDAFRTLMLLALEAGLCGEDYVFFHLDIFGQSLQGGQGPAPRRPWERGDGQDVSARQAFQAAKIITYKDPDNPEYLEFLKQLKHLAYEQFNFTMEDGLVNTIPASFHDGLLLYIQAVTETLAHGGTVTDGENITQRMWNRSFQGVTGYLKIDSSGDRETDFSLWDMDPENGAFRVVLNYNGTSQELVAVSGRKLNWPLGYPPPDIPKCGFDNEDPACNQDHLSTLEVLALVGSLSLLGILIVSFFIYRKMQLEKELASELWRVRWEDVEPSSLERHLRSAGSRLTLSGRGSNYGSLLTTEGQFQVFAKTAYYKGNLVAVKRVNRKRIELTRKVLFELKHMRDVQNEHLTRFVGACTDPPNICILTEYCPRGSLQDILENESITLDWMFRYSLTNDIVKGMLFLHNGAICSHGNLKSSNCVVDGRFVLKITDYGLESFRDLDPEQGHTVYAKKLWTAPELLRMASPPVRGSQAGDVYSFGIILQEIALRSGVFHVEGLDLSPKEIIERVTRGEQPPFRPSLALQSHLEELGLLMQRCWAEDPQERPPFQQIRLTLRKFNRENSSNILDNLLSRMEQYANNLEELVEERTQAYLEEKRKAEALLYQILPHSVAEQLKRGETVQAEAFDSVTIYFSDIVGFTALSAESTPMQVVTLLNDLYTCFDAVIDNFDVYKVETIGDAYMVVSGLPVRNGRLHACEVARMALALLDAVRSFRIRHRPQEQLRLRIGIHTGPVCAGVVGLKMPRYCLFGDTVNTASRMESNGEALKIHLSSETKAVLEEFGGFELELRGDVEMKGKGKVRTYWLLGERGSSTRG
SKN-1 inh: blocks SKN-1 activity in C. elegans. C. elegans VP596 Pgst-4::GFP/RFP ratio, acrylamide-induced, 24 h. inhibition, % at 21.8 µM. 360,000 tested, 0.49% active. AID 624304;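 active = interference check ratio from 0.5 to 1.5 plus GFP to RFP signal ratio inhibition reaching or exceeding a fixed threshold, cut at about 30% in these data, passing the limit was not always enough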
TbMetRS confirm: confirmation of Trypanosoma brucei MetRS inhibitors. shares compounds with Tb MetRS inh. 1,400 tested, 93% active. T. brucei MetRS enzyme, luminescence (ATP depletion). inhibition, % at 11.9 µM; in the data active = inhibition above about 7%
Jurkat tox: counter-screen for T. brucei MetRS inhibitors: Jurkat cell cytotoxicity; shares compounds with Tb MetRS inh; Jurkat cells viability, ATP luminescence; inhibition, % at 8.3 µM; 1,400 tested, 12% active; AID 624413; in the data active = inhibition above about 15%
Tb MetRS inh FP: inhibits T. brucei methionyl tRNA synthetase in orthogonal FP test | shares compounds with Tb MetRS inh | purified T. brucei MetRS, fluorescence polarization | inhibition, % at 11.9 µM | 1,400 tested, 44% active | AID 651607; in the data active = inhibition above about 17%
MT1-MMP act val: validation of inhibitors of human MT1-MMP activation; 200 tested, 10% active; inhibition, % at 20 µM; shares compounds with MT1-MMP act inh; HT1080 RFP-PRO-GFP cells, GFP and RFP fluorescence ratio, overnight;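 active = inhibition of at least 50% in the primary cell screen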
A number is an active result; n = inactive; x = no result shown. Rows were chosen to be rich in hits. Some 1.1% of all compounds tested hit in one or more screens of this group.

SMILES | NPR2 activator | Tb MetRS inh | Bfl-1 A1 inh | MT1-MMP act inh | NPR1 activator | SKN-1 inh | MT1-MMP act val | others
O=C(CN1CCCC1)N1CCCc2c1c(=O)oc1ccc(OCc3ccccc3)cc21 | n | n | n | 50.6 | n | n | n
COc1ccc(OCC(=O)NNc2c3ccccc3nc3ccccc23)cc1 | n | n | n | 35.5 | n | n | n
Cc1cc2cc(CNS(=O)(=O)c3ccc4ccccc4c3)ccc2n1C | n | n | n | 45 | n | n | n
Nc1nc(-c2ccccc2)c(N=Nc2cccc3ccccc23)s1 | n | n | n | 34 | n | n | n
COc1cccc(N2CCN(CC(=O)NCc3cccc(OC)c3OC)CC2)c1 | n | x | x | x | n | x | x
COc1ccc(Nc2nc(-c3c[nH]c4ccccc34)cs2)cc1 | n | n | n | 33 | n | n | n
CN(C)c1ccc(C=c2c3ccccc3n3c2c2c([n+]3C)CCCC2)cc1 | n | n | x | 82 | n | n | 57
O=c1cc2oc3cc(O)c(O)cc3c(-c3ccccc3[N+](=O)[O-])c-2cc1O | n | n | n | 41 | n | n | 51
CCOC(=O)Nc1nc(C)c(C(=O)c2ccc(Cl)cc2)s1 | n | n | n | x | n | n | x
O=C(OC12CCCN(C1)/C(=C/c1ccc(Cl)cc1)C2)c1ccccc1 (stereo not drawn) | n | x | x | x | n | x | x
COc1cc(NCCCC(C)N)c2ncccc2c1 (stereo not drawn) | n | n | x | n | n | n | x
O=C(NCCc1ccccc1)Nc1cccc(Cl)c1 | n | n | n | n | n | n | x
O=C(CSc1nnc(Cc2cccs2)n1-c1ccc(Cl)cc1)Nc1ccc(OCc2ccccc2)cc1 | n | x | x | x | n | x | x
CCN(CC)c1ccc(/C=C2\C(=O)N(c3nnc(C)c(=O)[nH]3)N=C2C)cc1 | n | n | n | 32.8 | n | n | n
CN(C)S(=O)(=O)c1cccc2c1C(=O)c1ccccc1C2=O | n | n | n | n | n | n | x
COC(=O)C1=C(C(=O)OC)SC(=C2C(=S)C(C)(C)N(C(=O)C(C)C)c3ccccc32)S1 | n | n | n | 31 | n | n | n
COc1ccc(-c2noc([C@@H]3O[C@H](CO)[C@H](O)[C@H](O)[C@H]3O)n2)cc1OC | n | 7.5 | x | n | n | n | x | TbMetRS confirm=n;Jurkat tox=n;Tb MetRS inh FP=n
Nc1nc(-c2ccccc2)c(N=Nc2ccccc2Cl)s1 | n | n | n | 42 | n | 49 | n
C#CCOCCOCCOCCNc1nc(N2CCOCC2)nc(N2CCN(C(=O)CCCCCCCCCCNC(=O)[C@@H]([C@H](C)CC)n3cc(CCCCCN)nn3)CC2)n1 | n | n | n | n | n | n | x
CN1/C(=C\C=N\O)C(C)(C)c2ccccc21 | n | n | n | n | n | n | x
Cc1ccc2cc(CCNC(=O)C(=O)c3c(C)[nH]c4ccccc34)c(=O)[nH]c2c1 | n | 13.4 | n | n | n | n | x | TbMetRS confirm=30.8;Jurkat tox=n;Tb MetRS inh FP=n
O=C(NC1CCCCN(Cc2cccc(C(F)(F)F)c2)C1=O)c1ccc(F)c(F)c1 (stereo not drawn) | n | x | x | x | n | x | x
Cc1csc2nc(CNS(=O)(=O)c3ccc4c(c3)OCCO4)cn12 | n | n | n | n | n | n | x
Cn1ncc2c(Nc3ccccc3Cl)nc(Cl)nc21 | n | n | n | n | n | n | x
NC(=O)C1CCN(C(=O)c2ccc3c(c2)S(=O)(=O)c2ccccc2C3=O)CC1 | n | n | n | n | n | n | x
SMILES | NPR2 activator | Tb MetRS inh | Bfl-1 A1 inh | MT1-MMP act inh | NPR1 activator | SKN-1 inh | MT1-MMP act val | others
COC(=O)CCC(=O)OC1(C)C(=O)C2=CN(CC3CC3)C(c3ccc(OC)cc3)=CC2=C(Br)C1=O (stereo not drawn) | x | n | n | 30 | x | n | n
O=C(c1cc(Cl)cc(Cl)c1)N1CC[C@H]2[C@H](CCCN2Cc2ccccc2)C1 | n | x | x | x | n | x | x
CCN1/C(=C\C=C2\C(=O)N(c3ccccc3)C(=S)N2C)Sc2ccccc21 | n | n | x | 39 | n | n | n
O=C(O)CC/C(=N\Nc1ccccc1[N+](=O)[O-])c1cccs1 | x | n | n | 35.5 | x | n | n
O=C(OC12CCCN(C1)/C(=C/c1ccncc1)C2)c1cccc(F)c1 (stereo not drawn) | n | x | x | x | n | x | x
COc1cccc(OC)c1NC(=O)OC1CCC12CCC(c1ccccc1)CC2 (stereo not drawn) | n | x | x | x | n | x | x
COc1ccc(Nc2ccccc2N)cc1 | n | n | n | 31 | n | n | 51
Cc1cccc(CSc2nc3[nH]ncc3c(=O)[nH]2)c1 | n | n | n | 34.7 | n | n | n
CCN(C(=O)CSc1nnc(-c2cccnc2)n1Cc1ccco1)c1ccccc1 | n | x | x | x | n | x | x
O=C(CCCn1c(=S)[nH]c2cc3c(cc2c1=O)OCO3)NCc1ccco1 | n | n | n | n | n | n | x
CN1C(=O)/C(=C\c2cc(N=Nc3ccccc3)ccc2O)SC1=S | n | n | n | 32 | n | n | 83
CC(C)CN1C(=O)[C@@]2(CC(=O)N(C)C2c2ccccc2)c2cc(-n3cc(CCc4ccccc4)nn3)ccc21 (stereo partly drawn) | n | x | x | x | n | x | x
COc1ccc(Nc2nnc(SCC(=O)N(CC(C)C)C3CCS(=O)(=O)C3)s2)cc1 (stereo not drawn) | n | 11.1 | x | n | n | n | x | TbMetRS confirm=28.8;Jurkat tox=n;Tb MetRS inh FP=17.7
CC1=NN(c2ccccc2)C(=O)/C1=C/C=C/c1ccc(N(C)C)cc1 | n | n | x | 55 | n | n | n
Cc1ccc2c(c1)C(C)(C)[C@]1(C)NC(=O)CCN21 | n | n | n | 35 | n | n | n
Cc1c(C)n(C)c2ccc(C(=O)NCCc3ccco3)cc12 | n | n | n | 33 | n | n | n
CCC(/C=C1\Oc2ccc(OC)cc2N1C)=C\c1sc2ccccc2[n+]1CCCS(=O)(=O)[O-] | n | n | x | 35.3 | n | n | n
Cc1ccc(C2C(C#N)=C(N)Oc3cc(N)ccc32)cc1 (stereo not drawn) | n | n | n | n | n | n | x
O=C(NNc1c2ccccc2nc2ccccc12)c1ccccc1O | n | n | n | 31.5 | n | n | n
C=CCOC/C=C/C#CCN(Cc1ccc(OC)cc1OC)C(=O)Nc1ccccc1 | n | x | x | x | n | x | x
CCCCOc1cccc(-c2cc(C(=O)NNC(=S)NCC)c3ccccc3n2)c1 | n | n | n | 39 | n | n | n
